A selection: hits, their analogues and other compounds. The true share with any hit is near 3%.
Beta2AR agonist = agonists of human beta-2 adrenergic receptor inducing internalization | AID 504454 | response, % (no concentration beside the values) | P07550 | 340,000 compounds, 0.43% hits | Am2.2-beta2AR cells, FAP receptor internalization, flow cytometry;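 active means response above a set limit, near 3 SD of response in nonfluorescent compounds, cut at about 42% in these data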
Target sequence (P07550 whole entry, looked up): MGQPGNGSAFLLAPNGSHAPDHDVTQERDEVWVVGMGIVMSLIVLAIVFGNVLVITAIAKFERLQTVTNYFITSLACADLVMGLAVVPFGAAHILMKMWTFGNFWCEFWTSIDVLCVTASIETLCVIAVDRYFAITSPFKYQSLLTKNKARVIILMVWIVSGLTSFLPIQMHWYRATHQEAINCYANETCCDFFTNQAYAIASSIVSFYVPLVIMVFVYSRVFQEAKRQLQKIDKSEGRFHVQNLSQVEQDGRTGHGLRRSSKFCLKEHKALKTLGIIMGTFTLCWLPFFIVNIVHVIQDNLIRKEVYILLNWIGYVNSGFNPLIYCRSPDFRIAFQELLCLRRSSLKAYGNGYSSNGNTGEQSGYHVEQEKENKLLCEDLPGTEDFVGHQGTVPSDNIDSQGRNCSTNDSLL
MC4R barr agon = activates human MC4R beta-arrestin recruitment | P32245 | activation, % at 8.9 µM | AID 540308 | 360,000 compounds, 0.98% hits | U2OS MC4R beta-arrestin complementation, luminescence; percent of melanotan II response, DMSO zero;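 active means activation above a per-plate cutoff, the mean activation of sample wells on that plate plus 3 SD, cut at about 8% in these data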
PfG6PD inh = PfG6PD (Plasmodium falciparum) enzyme inhibition. PfGluPho enzyme, NADPH resazurin-diaphorase fluorescence. inhibition, % at 20 µM. 350,000 compounds, 0.78% hits;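 active means inhibition reaching at least a set limit at 20 µM in the primary screen, cut at about 59% in these data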;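 further: 0% = DMSO wells with substrate and 100% = DMSO wells lacking glucose-6-phosphate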
MC4R antagonist = human MC4R antagonism in cAMP assay; P32245; MC4R-expressing cells, MTII-stimulated cAMP, LANCE TR-FRET; inhibition, % at 6.5 µM; 360,000 compounds, 0.48% hits;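 active means inhibition above its plate's cutoff, the mean of tested wells on that plate plus 3 SD, cut at about 29% in these data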;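 further: 0% = Melanotan II alone and 100% = Melanotan II plus saturating MCL0020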
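System: U2OS cells stably expressing human melanocortin 4 receptor (MC4R). Reagent: Melanotan II challenge after compound preincubation. Doses: 6.5 µM. Times: 30-min compound, 1-h challenge, 1-h detection, room temperature. Measured by: TR-FRET with Eu-cAMP and labeled anti-cAMP, 671 nm. Replicates: singlicate.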
ABHD5-PLIN5 inh = blocks binding of human ABHD5 to perilipin-5; Split G. princeps luciferase complementation, luminescence, 4 h; Q00G26+Q8WTS1; inhibition, % at 4 µM; AID 602281; 360,000 compounds, 0.78% hits;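 active means inhibition above the mean inhibition across every tested compound plus 3 SD, cut at about 22% in these data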;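 further: 0% = DMSO only wells and the 100% control is not disclosed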
* hit, by the source's call; . = not tested or not shown.

SMILES	Beta2AR agonist	MC4R barr agon	PfG6PD inh	MC4R antagonist	ABHD5-PLIN5 inh
CN1CCN(C2=C(Cl)C(=O)C(c3cnc(N4CCCCC4)s3)=C(Cl)C2=O)CC1	8.3	1.9	91.1*	-2.2	2.9
CCCc1cnc(NCCNCC(O)COc2ccc(Cl)c(Cl)c2)nc1 (centres undefined)	18.3	8.4*	8.4	6.6	5.2
Cc1cc(Cl)n2c(nc3cc(F)c(F)cc32)c1C#N	112.8*	-3.5	4.7	-0.4	6.0
CCOC(=O)C1(C)CCN1C(=O)c1ccc(OC)c(F)c1 (centres undefined)	.	-0.1	.	11.0	-1.8
CCCCS(=O)(=O)/C=C\C=C/S(=O)(=O)CCCC	39.8	-4.2	23.4	13.7	84.1*
CCCNC(=O)c1cc(C2CCCCN2C(=O)c2ccc(C(C)C)cc2)on1 (centres undefined)	.	1.0	.	8.0	6.5
O=C(N/N=C/c1cccnc1)c1cccc(Br)c1	0.5	0.7	-19.4	24.2	-4.3
O=C1N/C(=C\c2ccc(O)cc2)C(=O)c2ccccc21	17.5	-5.3	8.9	-22.1	34.5*
CCCCC(CC)C(=O)Nc1cc(C(=O)NCCC)ccc1N1CCC2(CC1)CC(c1cccc(Br)c1)=NO2 (centres undefined)	-1.0	0.9	-14.5	16.1	1.1
CC1CCN(c2ccc3nnc(CCC(=O)N4CCN(c5ccccc5F)CC4)n3n2)CC1	-8.6	-0.9	1.7	2.8	3.3
CCOc1cc(/C=C(/C#N)C(=O)Nc2ccc(O)cc2)cc(Br)c1O	52.3*	-4.2	8.7	-28.9	4.7
COc1ccc(NC(=O)CSc2nc3n[nH]c(C)c3c(=N)n2-c2ccc(Cl)c(C)c2)cc1OC	6.8	24.9*	-5.1	16.8	-2.2
O=C1c2[nH]nc(-c3ccccc3O)c2C(c2ccc(F)cc2)N1Cc1ccco1 (centres undefined)	-1.5	13.1*	16.7	-1.4	-3.2
O=c1[nH]c(NNC(=S)NCc2ccccc2)nc2c1C1(CCCCC1)Cc1ccccc1-2	5.3	7.6	0.9	15.3	-10.2
CCCc1nn(C)c(C(=O)Nc2ccc3ccccc3c2)c1Cl	6.2	9.4*	-8.3	13.5	-10.9
Cc1cc(=O)oc2c(N)nccc12	.	.	.	.	22.1*
Cc1cc(/C=C2\NC(=O)NC2=O)c(C)n1-c1ccc(N2CCOCC2)cc1	1.8	-1.4	3.3	-11.0	9.0
CN(CC(=O)Nc1ccc(Cl)c(Cl)c1)CC(=O)Nc1ccc2c(c1)OCO2	-4.9	-0.4	15.5	6.5	2.1
O=C(CN1CCN(S(=O)(=O)c2ccc(Br)cc2)CC1)N/N=C/c1ccc(Br)s1	-6.3	9.0*	-6.7	-4.8	16.2
Cc1ccc(C)c(C(C)NC(=S)NCc2ccc(F)cc2)c1 (centres undefined)	13.3	8.2*	8.1	-3.8	2.1
Cn1c(C(=O)OCC(=O)NCc2ccco2)cc2sccc21	-34.5	-0.4	21.9	-2.9	23.1*
Nc1nonc1-n1nnc(C(=O)N/N=C/c2ccc3c(c2)OCO3)c1-c1ccccc1	10.2	-0.7	-9.5	22.8	-0.9
CC1=NN(c2ccccc2)C(=O)/C1=C\C=C\c1ccccc1	34.9	0.7	12.7	-6.2	22.4*
Cc1ccc(Cc2c(-c3ccco3)nc3ccc(Br)cn23)cc1	.	.	.	.	58.1*
Cc1ccc(NC(=O)COC(=O)c2ccc(-n3nc(C)cc3C)cc2)c(F)c1	-10.9	8.6*	4.7	-7.2	4.0
CC(=O)N1CCN(C(=O)c2cc(=O)c3ccccc3o2)CC1	4.7	-1.8	-6.1	-6.1	-6.5
O=C(CNc1ccc2ccccc2c1)N/N=C/c1ccc([N+](=O)[O-])o1	2.5	11.3*	23.7	-9.1	-3.5
Cc1nc(=O)c(-c2ccccc2)c(C)n1-c1cccc(/C=C/C(=O)O)c1	-1.3	0.0	-2.7	-1.3	-2.7
N#CCSc1ccccc1NC(=O)CN1C(=O)C2CC=CCC2C1=O (centres undefined)	-119.3	-0.9	14.5	-4.9	-6.3
CCOC(=O)/C=C1/SCC(=O)N1CC(=O)c1ccc[nH]1	-1.9	0.2	-5.0	8.7	-6.3
